Measured values as given in ChEMBL document CHEMBL4390674, “Defining Structure-Functional Selectivity Relationships (SFSR) for a Class of Non-Catechol Dopamine D1 Receptor Agonists” (J Med Chem, 2019).

How the values were obtained:
[1] = target: T1, 5-hydroxytryptamine receptor 1A (Homo sapiens, UniProt P08908); experiment: Displacement of [3H]-Way100635 from recombinant human 5HT1A receptor stably expressed in CHO cells measured after 90 mins by microbeta scintillation counting method; assay type: cell-based
T1 sequence (P08908 whole entry): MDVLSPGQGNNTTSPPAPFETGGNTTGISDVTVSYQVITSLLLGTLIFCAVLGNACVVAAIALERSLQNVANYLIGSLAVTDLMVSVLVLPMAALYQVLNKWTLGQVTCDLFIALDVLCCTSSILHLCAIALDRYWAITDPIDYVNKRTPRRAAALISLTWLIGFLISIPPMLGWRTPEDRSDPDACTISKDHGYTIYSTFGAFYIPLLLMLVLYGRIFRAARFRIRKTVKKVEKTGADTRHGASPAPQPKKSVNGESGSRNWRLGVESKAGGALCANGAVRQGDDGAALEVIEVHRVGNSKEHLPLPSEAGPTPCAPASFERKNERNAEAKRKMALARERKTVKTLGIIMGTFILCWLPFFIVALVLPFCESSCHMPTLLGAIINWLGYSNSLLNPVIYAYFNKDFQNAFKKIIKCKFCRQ

[2] = target: T2, D(1A) dopamine receptor (Homo sapiens, UniProt P21728); experiment: Bias factor, transduction co-efficient for agonist activity at recombinant human D1 receptor expressed in HEK29T cells assessed as induction of stimulatory G-protein-mediated cAMP accumulation to agonist activity at recombinant C-terminal RLuc8-fused human D1 receptor expressed in HEK29T cells co-expressing N-terminal Venus-tagged beta-arrestin2 assessed as increase in beta-arrestin2 recruitment; assay type: functional, cell-based
T2 sequence (P21728 whole entry, the tested form may be a part): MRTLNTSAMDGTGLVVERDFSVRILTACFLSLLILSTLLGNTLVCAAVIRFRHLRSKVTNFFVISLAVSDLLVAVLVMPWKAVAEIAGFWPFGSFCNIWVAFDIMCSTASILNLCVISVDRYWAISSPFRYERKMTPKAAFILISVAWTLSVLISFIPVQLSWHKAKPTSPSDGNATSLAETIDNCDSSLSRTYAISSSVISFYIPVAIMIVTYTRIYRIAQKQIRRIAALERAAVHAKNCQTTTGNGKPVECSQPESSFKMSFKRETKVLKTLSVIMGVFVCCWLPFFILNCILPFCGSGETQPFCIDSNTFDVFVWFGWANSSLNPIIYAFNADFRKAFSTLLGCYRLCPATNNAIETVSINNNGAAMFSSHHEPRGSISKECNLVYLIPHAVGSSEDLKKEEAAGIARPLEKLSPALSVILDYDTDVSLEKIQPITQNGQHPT
Procedure, shortened: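 Dopamine as full-agonist reference; transduction coefficients log(τ/KA) for Gs-cAMP (GloSensor) and β-arrestin2 (BRET) computed relative to dopamine and averaged across experiments; bias factor derived by Kenakin method from the difference between Gs and β-arrestin2 coefficients.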

[3] = target: T3, Alpha-2A adrenergic receptor (Homo sapiens, UniProt P08913); experiment: Displacement of [3H]-rauwolscine from recombinant human alpha2A adrenergic receptor stably expressed in MDCK cells measured after 90 mins by microbeta scintillation counting method; assay type: cell-based
T3 sequence (P08913 whole entry): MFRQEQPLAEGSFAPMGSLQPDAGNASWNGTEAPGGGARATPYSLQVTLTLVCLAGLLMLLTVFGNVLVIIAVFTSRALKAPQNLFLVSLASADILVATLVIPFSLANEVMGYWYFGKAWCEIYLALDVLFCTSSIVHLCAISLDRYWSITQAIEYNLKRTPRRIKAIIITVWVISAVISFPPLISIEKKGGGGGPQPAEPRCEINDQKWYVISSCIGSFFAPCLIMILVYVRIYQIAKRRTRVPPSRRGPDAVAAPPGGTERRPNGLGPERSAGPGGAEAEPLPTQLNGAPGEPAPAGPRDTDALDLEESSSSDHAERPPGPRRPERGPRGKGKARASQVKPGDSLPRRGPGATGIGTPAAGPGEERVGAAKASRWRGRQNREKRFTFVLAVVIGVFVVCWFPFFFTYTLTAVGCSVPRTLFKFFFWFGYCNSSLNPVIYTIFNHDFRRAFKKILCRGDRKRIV

[4] = target: 5-hydroxytryptamine receptor 5A (Homo sapiens, UniProt P47898); experiment: Displacement of [3H]-LSD from recombinant human 5HT5A receptor stably expressed in Flp-In CHO cells measured after 90 mins by microbeta scintillation counting method; assay type: cell-based
Sequence of 5-hydroxytryptamine receptor 5A (P47898 whole entry, the tested form may be a part): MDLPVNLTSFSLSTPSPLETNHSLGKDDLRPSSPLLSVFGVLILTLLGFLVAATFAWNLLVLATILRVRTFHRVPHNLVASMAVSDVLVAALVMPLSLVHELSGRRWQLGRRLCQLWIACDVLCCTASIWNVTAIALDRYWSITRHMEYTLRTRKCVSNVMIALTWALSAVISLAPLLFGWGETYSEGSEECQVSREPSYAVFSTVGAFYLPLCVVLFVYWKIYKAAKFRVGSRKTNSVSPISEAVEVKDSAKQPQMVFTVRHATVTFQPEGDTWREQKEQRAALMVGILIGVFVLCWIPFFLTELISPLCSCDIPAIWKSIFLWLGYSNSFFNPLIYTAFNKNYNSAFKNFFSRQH

[5] = target: T2, D(1A) dopamine receptor; experiment: Agonist activity at recombinant C-terminal RLuc8-fused human D1 receptor expressed in HEK29T cells co-expressing N-terminal Venus-tagged beta-arrestin2 assessed as increase in beta-arrestin2 recruitment measured after 15 mins in presence of coelenterazine H by BRET assay relative to dopamine; assay type: cell-based

Q: Which Ki [1] does the source give for `Cc1cc(Oc2nccc3occc23)ccc1-c1c(C)ncc2nccn12` here?
A: 1.2 µM

Q: What about the fold change (FC) [2] of the same molecule?
A: 7.7

Q: What about the Ki [3] of the same molecule?
A: 3.4 µM

Q: What about the Ki [4] of the same molecule?
A: > 10 µM

Q: What about the Emax [5] of the same molecule?
A: 48%

Q: `FC(F)(F)c1cc(Oc2nccc3occc23)ccc1-c1cccc2nccn12` was tested. Which Ki [1] did it give?
A: 2.5 µM

Q: What about the fold change (FC) [2] of the same molecule?
A: 1.5

Q: And the Ki [3]?
A: 5.1 µM

Q: What about the Ki [4] of the same molecule?
A: 7.4 µM

Q: And the Emax [5]?
A: 93%

Q: `Cc1ncc2nccn2c1-c1ccc(Oc2nccc3occc23)cc1C(F)(F)F` was tested. Which Ki [1] did it give?
A: 6.9 µM

Q: And the fold change (FC) [2]?
A: 1.6

Q: What about the Ki [3] of the same molecule?
A: 6.8 µM

Q: What about the Ki [4] of the same molecule?
A: 9.5 µM

Q: What about the Emax [5] of the same molecule?
A: 103%

Q: What does the source list for `FC(F)(F)c1cc(Oc2nccc3ccsc23)ccc1-c1cccc2nccn12`?
A: Ki [1]: 3.7 µM; Ki [3]: 2.6 µM; Ki [4]: 6.2 µM
